From PubChem BioAssay
5HT1E ag: 5-HT1E (human) receptor agonism | activation, % at 6 µM | P28566 | actives 0.69% (n = 65,000) | AID 574 | CHO 5-HT1E Ga15 NFAT-bla reporter, FRET; 0% DMSO wells, 100% control agonist wells;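 active means activation above a set limit, the screen-wide mean activation plus 3 SD, cut at about 8.5% in these data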;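 further: 100% = positive control agonist at 1 µM giving full maximal response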
S1P3 ag: activates the human S1P3 receptor; activation, % at 4.5 µM; Q99500; AID 373; actives 0.1% (n = 60,000); S1P3 NFAT-BLA reporter cells, agonism, FRET ratio; relative to 1 µM S1P, basal subtracted;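 active means activation above the screen-wide mean plus 3 SD, cut at about 4.5% in these data, passing the limit was not always enough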
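Benchmarks: high control 1 µM S1P / System: stable CHO line with human S1P3, Gα16, NFAT-BLA reporter / Dosing: single compound concentration, 4.5 µM final / Timing: 4 h compound at 37 °C, 2 h substrate at RT / Measured by: FRET β-lactamase substrate fluorescence, excitation 405 nm, 460/535 nm emission ratio, background-subtracted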
S1P1 ag-PAM: activates or potentiates agonism at human S1P1 receptor. S1P1 CRE-bla cells, forskolin, beta-lactamase FRET, potentiator mode; S1P1 agonist co-added at EC20, 2 nM; 100% = saturating reference agonist, 0% = basal. actives 0.57% (n = 56,000). AID 449. activation, % at 9.5 µM;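 active means activation above a cutoff set at the mean activation of all tested compounds plus 3 SD, cut at about 54% in these data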;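 further: forskolin at 4 µM as EC80 and the EC20 agonist is SEW2871; 100% = SEW2871 at its EC100 plus forskolin at EC80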
HTR1E antagonist: 5-HT1E (human) receptor antagonism | P28566 | CHO 5-HT1E Ga15 NFAT-bla reporter, FRET, antagonist | inhibition, % at 6 µM | actives 0.99% (n = 65,000) | AID 571;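 active means inhibition above a set limit, the mean inhibition across every tested compound plus 3 SD, cut at about 29% in these data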;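 further: signal is the 460 over 535 nm emission ratio of beta-lactamase substrate; 0% = agonist plus DMSO wells and 100% = wells without agonist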
5HT1a ag: 5-HT1a (human) receptor agonism | actives 0.56% (n = 65,000) | CHO 5-HT1a Ga15 NFAT-bla reporter, FRET ratio; 0% basal, 100% maximal reference agonist | activation, % at 10 µM | P08908;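 active means activation above the screen-wide mean activation plus 3 SD, cut at about 19% in these data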;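 further: 0% = DMSO wells and 100% = 5-CT at EC100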
Target sequence (P08908 whole entry, looked up): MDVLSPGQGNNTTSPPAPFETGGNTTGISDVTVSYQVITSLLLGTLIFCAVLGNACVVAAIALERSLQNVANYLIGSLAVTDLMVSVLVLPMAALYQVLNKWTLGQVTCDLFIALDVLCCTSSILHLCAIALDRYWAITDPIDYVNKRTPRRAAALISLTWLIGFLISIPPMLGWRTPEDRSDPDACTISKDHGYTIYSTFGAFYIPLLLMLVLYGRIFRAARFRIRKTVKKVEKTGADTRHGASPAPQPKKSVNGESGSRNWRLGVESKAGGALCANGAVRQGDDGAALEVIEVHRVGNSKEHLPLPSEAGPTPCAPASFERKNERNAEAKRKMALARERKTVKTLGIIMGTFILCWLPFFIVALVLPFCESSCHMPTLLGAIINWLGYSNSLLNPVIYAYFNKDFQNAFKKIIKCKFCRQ
5HT1a antag: antagonists of human 5-HT1a serotonin receptor | P08908 | CHO 5-HT1a Ga15 NFAT-bla reporter, antagonist mode | inhibition, % at 10 µM | actives 0.68% (n = 62,000);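 active means inhibition above the mean of all tested compounds plus 3 SD, cut at about 43% in these data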;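 further: receptor stimulated by 5-CT agonist at 100 nM near EC80; beta-lactamase reporter measured by ratiometric fluorescence of a cleavable substrate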
Numbers without * were called inactive; / = no result shown. A selection: hits, their analogues and other compounds. The true share with any hit is near 2.9%.

SMILES	5HT1E ag	S1P3 ag	S1P1 ag-PAM	HTR1E antagonist	5HT1a ag	5HT1a antag
CCCn1c(SCC(=O)N2CCN(S(=O)(=O)c3ccc(Cl)cc3)CC2)n[nH]c1=O	9.0*	0	-27	10	0	2
CCCCCOc1ccc(N2C(=O)CC(N(O)c3ccccc3)C2=O)cc1 (stereo unspecified)	0	-1	-12	5	-1	-1
N#C/C(=C(/O)COC(=O)c1ccc2c(c1)OCCO2)c1nc2ccccc2[nH]1	1	-1	-7	5	-3	0
COc1ccc(NS(=O)(=O)c2cc(C)ccc2NC(=O)c2cc(C)oc2C)cc1	0	-1	-13	61*	0	63*
OCCN1CCN(CCCN2c3ccccc3Sc3ccc(C(F)(F)F)cc32)CC1	-1	-1	9	-18	0	/
C=CCc1ccccc1OCC(O)CN1CCN(c2ccc(C)cc2)CC1 (stereo unspecified)	0	-1	-8	6	-1	73*
COc1cccc(-c2cc(C(=O)Nc3ccccc3SC)no2)c1	0	-1	89*	12	-4	6
CC(C)CC(c1nnnn1Cc1ccco1)N1CCN(c2cccc(Cl)c2)CC1 (stereo unspecified)	-2	-1	5	13	5	46*
Clc1ccc(CSc2nnc(-c3ccncc3)o2)c(Cl)c1	0	1	76*	7	0	-11
CC(C)OC(=O)c1c(F)c(F)c(N2CCOCC2)c(F)c1F	0	-2	-15	-8	0	-1
OCCOCCn1c(-c2ccccc2)nc(=S)c2c1CCCC2	1	0	-12	8	-2	-6
O=C(Nc1ccccn1)[C@@H]1CCC(=O)N1C(=O)OCc1ccccc1	0	0	-6	-1	-1	-13
CCOC(=O)Cc1nnc2c(Nc3ccc(Cl)cc3)nc3nonc3n12	0	0	45	2	-1	9
O=C(CSc1nnnn1-c1ccccc1)Nc1nsc(-c2ccccc2)n1	0	-1	/	9	-1	7
c1ccc2c(c1)CCN2CCN1CCc2ccccc21	-1	0	6	9	-1	9
CCOC(=O)c1oc2ccccc2c1NC(=O)c1cccc(OC)c1OC	0	0	-52	34*	-2	33
CC1Cc2ccccc2N1S(=O)(=O)c1cccs1 (stereo unspecified)	0	-1	-16	-2	-2	-2
COCCN(CC(=O)NCc1ccccc1)C(=O)CCC(=O)Nc1ccccn1	-1	0	-5	7	-3	-2
CC(=O)Oc1ccc(N2C(=O)C3C(C2=O)C2(C)C=CC3(C)O2)cc1 (stereo unspecified)	0	-1	135*	64*	-6	85*
CCOc1cccc(-c2nnc3n2N=C(c2cc(OC)ccc2OC)CS3)c1	0	/	/	61*	1	31
O=C(Nc1ncc(Br)s1)C(Cc1ccccc1)n1cccc1 (stereo unspecified)	0	-1	99*	-14	-1	13
CC(CCc1ccccc1)NCc1ccncc1 (stereo unspecified)	0	-1	-10	-2	-3	4
Cc1nn(-c2ccccc2)c2sc(C(=O)N3CCOCC3)cc12	1	0	9	36*	1	8
COc1ccc(-c2cc(C(F)(F)F)nc(SCC(=O)Nc3cc(C)on3)n2)cc1	-1	-1	7	1	-1	10
Cc1sc2ncnc(SC(C)C#N)c2c1C (stereo unspecified)	0	-1	-21	31*	-3	-6
SMILES	5HT1E ag	S1P3 ag	S1P1 ag-PAM	HTR1E antagonist	5HT1a ag	5HT1a antag
O=C(NCCCn1ccnc1)C1c2ccccc2Oc2ccccc21	0	-2	-9	-6	-1	-4
C=CCN(C(=O)Cn1c(C(=O)OC)cc2oc(C)cc21)c1ccccc1	-1	-1	-13	-1	1	11
Cc1nc2sc(-c3ccccc3)cc2c(=O)n1-n1cccc1	1	1	60*	-5	2	2
COC(=O)C1=C(CSCc2ccco2)NC(=O)NC1c1cc(C)ccc1C (stereo unspecified)	-1	-1	6	-1	2	1
CC(=O)c1ccc(N2C(=O)NC3(CCCCC3)C2=O)cc1	2	-2	4	6	-2	7
COC(=O)C1=C(N)n2c(s/c(=C\c3cccnc3)c2=O)=C(C(=O)OC)C1c1cccnc1 (stereo unspecified)	1	-1	0	7	-3	5
O=C(CCCC(=O)N1CCc2ccccc21)N1CCc2ccccc21	0	-1	-3	11	-5	14
CC(C)Oc1ccccc1C1CC(=O)Nc2cc3c(cc21)OCO3 (stereo unspecified)	1	2	-23	61*	-2	54*
O=C(NCc1ccccc1)NC1(C(=O)N2CCCC2)CCCCC1	89*	-1	11	2	-1	6
Cc1ccsc1C(C(=O)NC1CCCCC1)N(C(=O)c1csnn1)C1CC1 (stereo unspecified)	-1	1	12	-2	-2	6
Cc1ccc(-c2nc3cc(N)ccc3o2)cc1	0	-1	-18	9	-1	14
CCCCOc1ccc(N2C(=O)CC(N(O)c3ccccc3)C2=O)cc1 (stereo unspecified)	1	-2	-25	34*	0	9
CCCCNC(=O)c1c(N)n(/N=C/c2ccccn2)c2nc3ccccc3nc12	1	/	/	-12	-2	-7
O=c1[nH]c(/C(=N\O)c2ccccc2)no1	0	-1	15	-18	-9	-16
O=C(CSc1nccn1-c1ccc(F)cc1)Nc1ccc2c(c1)OCO2	14*	-1	9	1	-1	12
Cc1cc(C(=O)N2CCN(C(c3ccccc3)c3ccccc3)CC2)on1	0	0	88*	-14	-2	9
CN1CCN(c2c3c(c(C#N)c4nc5ccccc5n24)CCCC3)CC1	-1	-1	-16	9	-2	/
CC(C)(CC(=O)N1CCN(c2ccc(Cl)cc2)CC1)CC1=NS(=O)(=O)c2ccccc2N1	1	-1	63*	4	2	-4
N#Cc1ccc(NC(=O)Nc2ccc(Cl)cc2)cc1	0	0	129*	14	-2	42
COc1ccc(N=c2scc(-c3ccc(S(=O)(=O)N4CCOCC4)cc3)n2CCCO)cc1	1	-2	101*	1	3	1
